Experimental data: ChEMBL document CHEMBL1149793, “1,8-Naphthyridines VI. Synthesis and anti-inflammatory activity of 5-(alkylamino)-N,N-diethyl[1,2,4]triazolo[4,3-a][1,8]naphthyridine-6-carboxamides with a new substitution pattern on the triazole ring” (2008)

Key:
Format in all cases: functional
[1] = test system: Rattus norvegicus; experiment: Antiinflammatory activity against carrageenan-induced edema in Sprague-Dawley rat at 200 mg/kg, po
How it was run: (§1)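 Rats were dosed orally by gastric intubation with a homogenized suspension in 0.5% carboxymethylcellulose (1 mL/100 g); controls received vehicle alone. After 60 min, 0.1 mL of 1% carrageenan in saline was injected into the plantar surface of the right hind paw. Paw volume was measured by water displacement at injection and 2 h later. Edema was taken as the difference, with % inhibition versus controls (mean ± SD, Student's t-test).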

[2] = test system: Rattus norvegicus; experiment: Antiinflammatory activity against carrageenan-induced edema in Sprague-Dawley rat at 25 mg/kg, po
How it was run: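 Oral gavage dosing as a homogenized suspension in 0.5% carboxymethylcellulose (1 mL/100 g); controls got vehicle; indomethacin 6 mg/kg p.o. positive control. After 60 min, 0.1 mL 1% carrageenan in saline injected into the right hind plantar surface. Paw volume read by water displacement to the lateral malleolus at injection and 2 h later; the difference is edema. % inhibition vs controls; Student's t-test.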

[3] = test system: Rattus norvegicus; experiment: Antiinflammatory activity against carrageenan-induced edema in Sprague-Dawley rat at 6 mg/kg, po; how it was run: as §1
[4] = test system: Rattus norvegicus; experiment: Antiinflammatory activity against carrageenan-induced edema in Sprague-Dawley rat at 100 mg/kg, po; how it was run: as §1
[5] = test system: Mus musculus; experiment: Analgesic activity against acetic acid-induced writhing in mouse at 3.12 mg/kg
[6] = test system: Rattus norvegicus; experiment: Antiinflammatory activity against carrageenan-induced edema in Sprague-Dawley rat at 50 mg/kg, po; how it was run: as §1

Row | Compound | inhibition in vivo at 200 mg/kg [1] [%] | further results
1 | CCN(CC)C(=O)c1c(Cl)c2cccnc2n2c(C(=O)N(C(C)C)C(C)C)nnc12 | 30 | –
2 | CCN(CC)C(=O)c1c(NCC(C)C)c2cccnc2n2c(CC(=O)NCC(C)C)nnc12 | 18 | –
3 | CCCN(CCC)C(=O)c1nnc2c(C(=O)N(CC)CC)c(NCC(C)C)c3cccnc3n12 | 35 | –
4 | CCNc1c(C(=O)N(CC)CC)c2nnc(C(C)C)n2c2ncccc12 | – | inhibition in vivo at 25 mg/kg [2]: 61%
5 | COc1ccc2c(c1)c(CC(=O)O)c(C)n2C(=O)c1ccc(Cl)cc1 [INDOMETHACIN] | – | inhibition in vivo at 6 mg/kg [3]: 92%
6 | CCNc1c(C(=O)N(CC)CC)c2nnc(CC(=O)OCC)n2c2ncccc12 | 0 | –
7 | CCN(CC)C(=O)c1c(NCC(C)C)c2cccnc2n2c(C(=O)N(CC)CC)nnc12 | 60 | inhibition in vivo at 100 mg/kg [4]: 30%
8 | CCN(CC)C(=O)c1c(N2CCN(C)CC2)c2cccnc2n2c(C(C)C)nnc12 | – | Activity [5]: 85%
9 | CCOC(=O)C(C)c1nnc2c(C(=O)N(CC)CC)c(NCC(C)C)c3cccnc3n12 (stereo not given) | 12 | –
10 | CCN(CC)C(=O)c1c(NCC(C)C)c2cccnc2n2c(C(C)C)nnc12 | – | inhibition in vivo at 25 mg/kg [2]: 61%
11 | CCOC(=O)Cc1nnc2c(C(=O)N(CC)CC)c(NCC(C)C)c3cccnc3n12 | 65 | inhibition in vivo at 100 mg/kg [4]: 35%; inhibition in vivo at 50 mg/kg [6]: 21%
12 | CCN(CC)C(=O)c1c(N(CC(C)C)C(C)=O)c2cccnc2n2c(C(C)C)nnc12 | 5 | –
13 | CCc1nnc2c(C(=O)N(CC)CC)c(N(CC)C(=O)c3cccnc3)c3cccnc3n12 | 51 | inhibition in vivo at 100 mg/kg [4]: 31%
14 | CCCCNc1c(C(=O)N(CC)CC)c2nnc(CC(=O)NCC(C)C)n2c2ncccc12 | 0 | –
15 | CCOC(=O)c1nnc2c(C(=O)N(CC)CC)c(NCC(C)C)c3cccnc3n12 | 20 | –
16 | CCN(CC)C(=O)c1c(NCC(C)C)c2cccnc2n2c(CC(=O)Nc3nccs3)nnc12 | 18 | –
